{"source": "paper PMC4233149", "about": "(Clinical cancer research : an official journal of the …, 2014)", "key": {"pSer473 AKT": {"test_system": "pSer473 AKT", "conditions": "cited from earlier work"}, "[1]": {"conditions": "read-out: mean Cmax of the no-observed-adverse-effect-level (NOAEL) dose; dogs, preclinical toxicology studies; cited from earlier work"}, "[2]": {"conditions": "observed in the earlier QOD dose-escalation study; cited from earlier work"}, "[3]": {"experiment": "Phase I safety and tolerability, alternate day", "type": "in vivo, human", "conditions": "60mg QOD", "procedure,_shortened": "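Patients took 60mg tablets fasted, QOD in 28-day cycles, in expansion cohorts (CRPC, ovarian, MRI). Safety was checked at baseline, cycle 1 days 1, 2, 7, 15, 21, 27 and 28, weekly in cycle 2, then monthly. Glucose was monitored. Serum C-peptide and whole-blood HbA1c were measured at baseline and monthly. AEs were graded by CTCAE v3.0.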"}, "advanced solid tumors": {"test_system": "advanced solid tumors", "experiment": "Tumor response", "type": "in vivo, human", "procedure,_shortened": "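Radiological disease status was assessed by RECIST 1.1 at baseline and every 8 weeks during oral weekly dosing.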"}, "[4]": {"experiment": "Plasma pharmacokinetics, QOD schedule", "type": "in vivo, human", "conditions": "60mg QOD"}, "pSer9 GSK3β": {"test_system": "pSer9 GSK3β", "experiment": "PD biomarker in platelet-rich plasma", "type": "in vivo, human", "conditions": "PRP; for mean pSer9 GSK3β signal, % of baseline levels: 200mg QW, n=11"}, "pThr246 PRAS40": {"test_system": "pThr246 PRAS40", "experiment": "PD biomarker in platelet-rich plasma", "type": "in vivo, human", "conditions": "60mg QOD, PRP", "procedure,_shortened": "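Platelet-rich plasma was collected at baseline and at 3, 6, 24 and 48h on oral 60mg QOD dosing. pThr246 PRAS40 was measured by MSD electrochemiluminescence assay validated to Good Clinical Practice standards. Values were expressed as percent of individual baseline, averaged per timepoint, and compared with baseline by paired t-test.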"}}, "note": "“And” between values parts separate entries of the source, which are not always exact repeats. Equal entries are not always repeated."}
{"smiles": "NC1(c2ccc(-c3nc4ccn5c(=O)[nH]nc5c4cc3-c3ccccc3)cc2)CCC1", "note": "[MK-2206]", "values": [{"measurement": "concentration required for 70% inhibition of pSer473 AKT in whole blood", "setting": "pSer473 AKT; level identified in preclinical models as associated with antitumor activity", "value": 57, "unit": "nmol/L"}, {"measurement": "prespecified PK target for 70% inhibition of pAKT", "setting": "pSer473 AKT; plasma concentration target", "value": 56.8, "unit": "nM"}, {"measurement": "Cmax", "setting": "[1]", "value": 365, "unit": "nM"}, {"measurement": "half-life", "setting": "[2]", "value": "60 to 80", "unit": "h"}, {"measurement": "C-peptide level increase during first cycle (range)", "setting": "[3]", "value": "2.7% to 495.5"}, {"measurement": "time for DLTs to resolve to baseline levels after drug interruption", "setting": "[3]", "value": "1-2 weeks"}, {"measurement": "end of cycle 1 HbA1c values", "setting": "[3]; 2 patients with baseline levels ≤6.5%", "value": "7.3% and 8.3%"}, {"measurement": "patients with increased C-peptide levels during first cycle", "setting": "[3]; 23/27", "value": 85.2, "unit": "%"}, {"measurement": "patients with HbA1c levels of ≤6.5% at baseline and end of cycle 1", "setting": "[3]; 25/29", "value": 86.2, "unit": "%"}, {"measurement": "elevated blood glucose levels, patients", "setting": "[3]; 27/38", "value": 71.1, "unit": "%"}, {"measurement": "tolerability", "setting": "[3]; 38 patients", "value": "generally well tolerated"}, {"measurement": "G3 hyperglycemia, patients", "setting": "[3]; following first cycle, 1/38", "value": 2.6, "unit": "%"}, {"measurement": "G1-2 hyperglycemia, patients", "setting": "[3]; following first cycle, 3/38", "value": 7.9, "unit": "%"}, {"measurement": "reduction in RECIST measurements of target lesions", "setting": "advanced solid tumors; 150mg QW, 8 weeks, one patient with ER/PR positive, HER2 negative metastatic breast cancer, PIK3CA exon 20 mutation", "value": 22, "unit": "%"}, {"measurement": "total time on treatment", "setting": "advanced solid tumors; 150mg QW, breast cancer patient, before disease progression", "value": 24, "unit": "weeks"}, {"measurement": "CA15-3 level after treatment", "setting": "advanced solid tumors; 150mg QW, breast cancer patient, from 6853U/ml", "value": 4399, "unit": "U/ml"}, {"measurement": "reduction in CA15-3", "setting": "advanced solid tumors; 150mg QW, same breast cancer patient", "value": "~36", "unit": "%"}, {"measurement": "duration of RECIST SD (range)", "setting": "advanced solid tumors; two patients with CRPC", "value": "6.5-7.5 months"}, {"measurement": "accumulation ratio AUClast day:AUCfirst day", "setting": "[4]", "value": 3.3}, {"measurement": "time of maximum suppression of pSer9 GSK3β post-MK-2206", "setting": "pSer9 GSK3β; 60mg QOD", "value": 6, "unit": "h"}, {"measurement": "mean pSer9 GSK3β levels, % of baseline levels", "setting": "pSer9 GSK3β; 60mg QOD, 3h", "value": 76.8, "unit": "%"}, {"measurement": "mean pSer9 GSK3β levels, % of baseline levels", "setting": "pSer9 GSK3β; 60mg QOD, 6h", "value": 67.5, "unit": "%"}, {"measurement": "mean pSer9 GSK3β levels, % of baseline levels", "setting": "pSer9 GSK3β; 60mg QOD, 24h", "value": 102.9, "unit": "%"}, {"measurement": "mean pSer9 GSK3β signal, % of baseline levels", "setting": "pSer9 GSK3β; 24h", "value": 65.0, "unit": "%"}, {"measurement": "mean pSer9 GSK3β signal, % of baseline levels", "setting": "pSer9 GSK3β; 48h", "value": 82.3, "unit": "%"}, {"measurement": "mean pSer9 GSK3β signal, % of baseline levels", "setting": "pSer9 GSK3β; 96h", "value": 91.4, "unit": "%"}, {"measurement": "mean pSer9 GSK3β signal, % of baseline levels", "setting": "pSer9 GSK3β; 168h", "value": 117.2, "unit": "%"}, {"measurement": "time of maximum suppression of pThr246 PRAS40 post-MK-2206", "setting": "pThr246 PRAS40", "value": 6, "unit": "h"}, {"measurement": "mean pThr246 PRAS40 levels, % of baseline levels", "setting": "pThr246 PRAS40; 3h", "value": 79.8, "unit": "%"}, {"measurement": "mean pThr246 PRAS40 levels, % of baseline levels", "setting": "pThr246 PRAS40; 6h", "value": 79.7, "unit": "%"}, {"measurement": "mean pThr246 PRAS40 levels, % of baseline levels", "setting": "pThr246 PRAS40; 24h", "value": 86.9, "unit": "%"}, {"measurement": "mean pThr246 PRAS40 levels, % of baseline levels", "setting": "pThr246 PRAS40; 48h", "value": 91.4, "unit": "%"}, {"measurement": "mean pThr246 PRAS40 levels, % of baseline levels", "setting": "pThr246 PRAS40; 48h, one outlier removed (28 patients), p=0.0019", "value": 81.9, "unit": "%"}]}
